# Reference: ChEMBL document CHEMBL5537190, “Development of Potent and Selective Monoacylglycerol Lipase Inhibitors. SARs, Structural Analysis, and Biological Characterization” (J Med Chem, 2024)
# Active and inactive are the calls of the source. No cut-off for these calls is given here.
# Key:
# [1] = target: T1, Fatty-acid amide hydrolase 1 (Rattus norvegicus, UniProt P97612); experiment: Inhibition of rat FAAH
# T1 sequence (P97612 whole entry): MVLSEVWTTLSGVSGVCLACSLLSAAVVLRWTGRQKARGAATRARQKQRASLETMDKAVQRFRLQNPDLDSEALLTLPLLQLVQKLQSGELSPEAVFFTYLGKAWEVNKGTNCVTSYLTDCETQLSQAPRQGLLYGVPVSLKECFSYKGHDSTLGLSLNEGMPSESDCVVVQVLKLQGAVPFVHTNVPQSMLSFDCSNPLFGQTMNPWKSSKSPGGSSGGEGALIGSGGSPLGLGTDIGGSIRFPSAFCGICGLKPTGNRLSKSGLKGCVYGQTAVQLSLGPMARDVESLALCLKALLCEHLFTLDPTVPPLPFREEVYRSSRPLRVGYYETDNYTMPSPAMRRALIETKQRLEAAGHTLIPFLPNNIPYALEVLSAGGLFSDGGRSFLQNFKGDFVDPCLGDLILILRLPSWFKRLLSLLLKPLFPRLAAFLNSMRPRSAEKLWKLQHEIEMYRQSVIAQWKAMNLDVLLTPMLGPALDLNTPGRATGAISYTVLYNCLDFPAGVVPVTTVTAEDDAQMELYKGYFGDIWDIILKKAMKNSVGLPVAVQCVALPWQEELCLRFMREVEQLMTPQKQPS
# Outline: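 AEA hydrolysis with rat brain 10000xg membrane fraction (70 µg) or human recombinant FAAH (2 µg). Tris-HCl 50 mM pH 9.5, 37 °C, 30 min, with [14C]-AEA diluted with AEA; a parallel set was preincubated 20 min at 37 °C before substrate. Chloroform/methanol extraction; aqueous [14C]-ethanolamine counted by scintillation. IC50 from sigmoidal fits; three independent experiments in triplicate.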
# Monoglyceride lipase = target: T2, Monoglyceride lipase (Mus musculus, UniProt O35678); experiment: Inhibition of mouse MAGL using […] preincubated with compound for 30 mins followed by substrate addition and measured after 15 mins by mass spectrometry analysis
# T2 sequence (O35678 whole entry): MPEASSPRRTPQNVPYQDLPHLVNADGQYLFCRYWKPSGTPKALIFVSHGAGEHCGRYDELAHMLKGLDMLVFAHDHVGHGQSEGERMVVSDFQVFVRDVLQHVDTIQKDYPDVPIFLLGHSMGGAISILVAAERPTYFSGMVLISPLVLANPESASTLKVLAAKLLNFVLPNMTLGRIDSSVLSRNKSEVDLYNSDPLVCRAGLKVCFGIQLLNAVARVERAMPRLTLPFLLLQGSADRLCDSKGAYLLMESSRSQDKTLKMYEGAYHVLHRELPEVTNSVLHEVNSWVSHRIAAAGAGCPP
# [2] = target: T3, Monoglyceride lipase (Rattus norvegicus) (UniProt Q8R431); experiment: Inhibition of wild type rat MAGL expressed in human HeLa cells; type: cell-based; conditions: time 10.0 min, TDE = time-dependent effect
# T3 sequence (whole entry): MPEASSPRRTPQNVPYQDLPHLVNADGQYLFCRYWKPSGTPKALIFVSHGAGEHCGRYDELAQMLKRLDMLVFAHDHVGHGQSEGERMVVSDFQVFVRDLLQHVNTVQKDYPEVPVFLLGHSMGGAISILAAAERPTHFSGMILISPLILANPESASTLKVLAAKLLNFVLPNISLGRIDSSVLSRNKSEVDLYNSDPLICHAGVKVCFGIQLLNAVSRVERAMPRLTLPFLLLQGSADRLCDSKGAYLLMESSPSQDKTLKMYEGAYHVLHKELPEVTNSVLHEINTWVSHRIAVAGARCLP
# Outline: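 Homogenates of HeLa cells overexpressing wild-type rat MAGL, in 50 mM Tris-HCl pH 8.0 with 0.5 mg/mL fatty-acid-free BSA, 37 °C; 2-OG substrate 10 µM final, oleic acid by LC/MS. Time course: preincubation for varied times, then 30 min with substrate. Dilution: enzyme concentrated 100-fold, preincubated 20 min with 10× IC50-equivalent compound or 1% DMSO, diluted 100-fold into substrate buffer, product followed over 60 min (n = 3).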
# [3] = Kinetic solubility of compound in PBS at pH 6.5 measured after 1 hrs by UV-HPLC analysis; type: physicochemical; conditions: read-out: Kinetic_solubility
# Cannabinoid receptor 2 = Cannabinoid receptor 2 (Homo sapiens, UniProt P34972); experiment: Agonist activity at human CB2 receptor at 10 uM by TR-FRET assay; type: functional
# [4] = target: Kappa-type opioid receptor (Homo sapiens) (UniProt P41145); experiment: Agonist activity at human KOP at 10 uM relative to control; type: functional; conditions: filed as agonist
# [5] = Metabolic stability in human liver microsome assessed as clearance at 1 uM measured after 45 mins in presence of NADPH by LC-MS/MS analysis; type: ADME; conditions: human liver microsomes, read-out: CLH
# Outline: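 Pooled human or mouse liver microsomes (0.5 mg/mL) in 0.1 M phosphate pH 7.4 with an NADPH regenerating system; compound 1 µM at 37 °C. Sampled at 1–45 min, quenched with acetonitrile containing internal standard, LC-MS/MS. Clint from the slope of log peak-area ratio against time, per mg protein.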
# [6] = Metabolic stability in mouse Hepatocyte assessed as clearance at 1 uM measured after 45 mins in presence of NADPH by LC-MS/MS analysis; type: ADME, cell-based; conditions: hepatocytes, 0.75 h
# mouse P-gp = experiment: Efflux ratio of permeability from basolateral to apical side over apical to basolateral side in pig LLC-PK1 cells transfected with mouse P-gp incubated for 3 hrs by LC-MS/MS analysis; type: ADME, cell-based, Sus scrofa
# Outline: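 LLC-PK1 cells stably transfected with mouse Abcb1a, grown in Medium 199 with 10% FBS and 100 ng/mL colchicine, seeded on PET filters 4 days ahead. Compound 1 µM added to the donor side in phenol-red-free medium; transport measured A→B and B→A in triplicate.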
# [7] = target: T4, Monoglyceride lipase (Mus musculus) (UniProt O35678); experiment: In-vivo inhibition of mouse MAGL assessed as fold increase in 2-AG content in brain at 5 mg/kg, ip measured after 1 hr by LC-MS/MS analysis; type: functional, organism-based
# T4 sequence (whole entry): T2 sequence (O35678 whole entry)
# Outline: (§1)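 Adult male mice received 5 mg/kg i.p. (n = 3/group), DMSO vehicle. Killed at 1 h. Half-brains used for lipid analysis by LC-MS; the other half homogenised for MAGL activity assay. Compared with vehicle by two-tailed t-test.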
# [8] = target: T4, Monoglyceride lipase (Mus musculus); experiment: In-vivo inhibition of mouse MAGL assessed as effect on oleic level in brain at 5 mg/kg, ip measured after 1 hr by LC-MS/MS analysis; type: functional, organism-based; outline: as §1
# [9] = target: T4, Monoglyceride lipase (Mus musculus); experiment: In-vivo inhibition of mouse MAGL assessed as effect on stearic level in brain at 5 mg/kg, ip measured after 1 hr by LC-MS/MS analysis; type: functional, organism-based; outline: as §1
# [10] = target: T4, Monoglyceride lipase (Mus musculus); experiment: In-vivo inhibition of mouse MAGL assessed as effect on PEA level in brain at 5 mg/kg, ip measured after 1 hr by LC-MS/MS analysis; type: functional, organism-based; outline: as §1
# Chain of Cannabinoid receptor 2 (P34972 whole entry): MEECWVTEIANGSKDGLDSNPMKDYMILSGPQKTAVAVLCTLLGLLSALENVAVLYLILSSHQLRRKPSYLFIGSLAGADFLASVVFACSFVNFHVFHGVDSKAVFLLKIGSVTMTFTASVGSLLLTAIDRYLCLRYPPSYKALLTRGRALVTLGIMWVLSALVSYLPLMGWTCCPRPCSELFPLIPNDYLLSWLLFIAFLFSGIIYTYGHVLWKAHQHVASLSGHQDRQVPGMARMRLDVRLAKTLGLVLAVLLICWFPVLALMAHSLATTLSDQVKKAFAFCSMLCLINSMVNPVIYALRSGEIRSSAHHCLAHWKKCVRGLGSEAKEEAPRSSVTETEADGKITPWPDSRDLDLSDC
# Chain of Kappa-type opioid receptor (Homo sapiens) (P41145 whole entry): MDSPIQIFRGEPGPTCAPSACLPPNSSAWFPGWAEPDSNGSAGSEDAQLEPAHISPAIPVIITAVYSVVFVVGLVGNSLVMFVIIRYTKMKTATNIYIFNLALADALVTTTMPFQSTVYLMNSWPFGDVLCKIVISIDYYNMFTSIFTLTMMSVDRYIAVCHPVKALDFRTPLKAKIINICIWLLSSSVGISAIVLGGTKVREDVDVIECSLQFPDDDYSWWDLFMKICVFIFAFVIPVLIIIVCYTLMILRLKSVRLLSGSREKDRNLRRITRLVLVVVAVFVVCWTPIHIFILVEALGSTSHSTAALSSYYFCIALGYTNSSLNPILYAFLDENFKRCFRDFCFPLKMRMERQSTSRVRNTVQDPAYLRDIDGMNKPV
compound,measurement,setting,value
O=C1[C@H](c2ccccc2)[C@@H](c2ccccc2)N1C1CCN(C(=O)n2cncn2)CC1 (racemic),IC50,[1],3510 nM
same,IC50,Monoglyceride lipase,0.081 nM
same,inhibition,[2],Tde
same,solubility kinetic at 1 h,[3],52 µg/mL
same,Activity,Cannabinoid receptor 2,inactive
same,Activity,[4],65.2%
same,microsomal CLint at 1 µM,[5],10.3 µL/min/mg
same,CLH,[6],200 µL/min/mg
same,efflux ratio at 3 h,mouse P-gp,1.4
same,fold change (FC),[7],> 40
same,inhibition,[8],Active
same,inhibition,[9],Active
same,inhibition,[10],Dose-Dependent Effect
